Measured values from different studies.
Compare with care: the assays were run in different laboratories.
EHMT1: Histone-lysine N-methyltransferase EHMT1 (EHMT1, Homo sapiens, UniProt Q9H9B1)
EDNRA: Endothelin-1 receptor (EDNRA, Homo sapiens, UniProt P25101)
PDE5A: cGMP-specific 3',5'-cyclic phosphodiesterase (PDE5A, Homo sapiens, UniProt O76074)
ADORA2A: Adenosine receptor A2a (ADORA2A, Homo sapiens, UniProt P29274)
PARP1: Poly [ADP-ribose] polymerase 1 (PARP1, Homo sapiens, UniProt P09874)
CNR1: Cannabinoid receptor 1 (CNR1, Homo sapiens, UniProt P21554)
SPHK1: Sphingosine kinase 1 (SPHK1, Homo sapiens, UniProt Q9NYA1)
HRH4: Histamine H4 receptor (HRH4, Homo sapiens, UniProt Q9H3N8)

SMILES | target | assay | setting | inhibition
CN1CC(Oc2cnc(C#N)cc2-c2ccn3nc(NC(=O)C4CC4)cc3c2)C1 | Testis-specific serine/threonine-protein kinase 4 (TSSK4, Homo sapiens, UniProt Q6SA08) | enzyme activity, inhibitor | 1 µM | -7%
O=C(O)c1cc(O)c2c(c1)[C@H]([C@H]1c3cc(C(=O)O)cc(O)c3C(=O)c3c(O[C@@H]4O[C@H](CO)[C@@H](O)[C@H](O)[C@H]4O)cccc31)c1cccc(O[C@@H]3O[C@H](CO)[C@@H](O)[C@H](O)[C@H]3O)c1C2=O | EHMT1 | cell-free assay | 10 µM | 16%
O=C(c1ccc(Cl)cc1)N(Cc1ccccc1)C1CCCCC1 | EDNRA | cell-free assay | 10 µM | 1.4%
C=CCN1C(=O)[C@H]2Cc3c([nH]c4ccccc34)[C@@H](c3ccc(Br)s3)N2C1=O | PDE5A | enzyme activity, inhibitor, FP | 10 µM | 96%
O=C(c1ccc(F)cc1)N(Cc1ccccc1)C1CCCCC1 | Sigma non-opioid intracellular receptor 1 (SIGMAR1, Homo sapiens, UniProt Q99720) | cell-free assay | 10 µM | 9%
COc1ccc(-c2nc3cc(CCCN4CCN(c5ccccc5)CC4)ccc3o2)cc1OC | ADORA2A | ligand displacement, radioligand | 10 µM, cell membranes | 11%
O=c1[nH]c(-c2c[nH]c3ncccc23)nc2ccccc12 | PARP1 | enzyme activity, inhibitor, ELISA | 10 µM | 28%
O=C(CN1CCNCC1)Nc1ccc2oc(-c3ccco3)nc2c1 | ADORA2A | ligand displacement, radioligand | 10 µM, cell membranes | 8%
Cn1cncc1C1=CN(c2ncnc3[nH]cnc23)CCS1 | Interleukin-1 receptor-associated kinase-like 2 (IRAK2, Homo sapiens, UniProt O43187) | enzyme activity, inhibitor, radiometric | 50 nM | 30.7%
O=C(NCCNC(=O)c1n[nH]c(=O)c2ccccc12)c1cccc(CN2C(=O)CNC2=O)c1 | PARP1 | enzyme activity, inhibitor | 0.5 µM | ~50%
COc1cc(NC(C)=O)c(Cl)cc1C(=O)Nc1nccs1 | 5-hydroxytryptamine receptor 2A (HTR2A, Homo sapiens, UniProt P28223) | ligand displacement, radioligand | 10 µM | 8.7%
COc1ccc(-n2nc(OCCCN3CCCCC3)ccc2=O)cc1 | CNR1 | ligand displacement | 1 µM | 43.8%
CN(C)C1CCN(CC#Cc2nn(C3CCCC3)c3nc(NCc4ccccc4)ncc23)C1 (centres unmarked) | Aurora kinase B (AURKB, Homo sapiens, UniProt Q96GD4) | enzyme activity, inhibitor, FRET | 10 µM | 51%
CCN1C(=O)[C@H]2Cc3c([nH]c4ccccc34)[C@@H](c3cccnc3)N2C1=O | PDE5A | enzyme activity, inhibitor, FP | 50 µM | 102%
O=C1C=CC(=O)c2c(O)cccc21 | EHMT1 | cell-free assay | 10 µM | -1%
CCN1C(=O)[C@@H]2Cc3c([nH]c4ccccc34)[C@H](c3ccc(OC)c(OC)c3)N2C1=O | PDE5A | enzyme activity, inhibitor, FP | 50 µM | 52%
CCCCC(CC)CNC(=N)NC(=N)NCCCCCCNC(=N)NC(=N)NCC(CC)CCCC (centres unmarked) | EHMT1 | cell-free assay | 10 µM | -22%
CCN(Cc1ccccc1C(F)(F)F)C(=O)C1CCN(S(=O)(=O)c2ccc3[nH]ncc3c2)CC1 | EDNRA | ligand displacement, radioligand | 10 µM | 1%
COc1cc2c(cc1OC)-c1nnnn1CCC2 | PARP1 | enzyme activity, inhibitor | 10 µM | 60%
Ic1cccc2cnccc12 | PARP1 | enzyme activity, inhibitor | 10 µM | 19.5%
COc1ccc(-c2nc3cc(CCCN4CCCCC4)ccc3o2)cc1OC | ADORA2A | ligand displacement, radioligand | 10 µM, cell membranes | 10%
COC(=O)[C@H]1Cc2c([nH]c3ccccc23)[C@H](c2ccc(OC)c(OC)c2)N1C(=O)CCl | PDE5A | enzyme activity, inhibitor, FP | 50 µM | 75%
O=C(Nc1ccc(S(=O)(=O)N2CCC(Cl)CC2)cc1)c1ccc([N+](=O)[O-])o1 | Kappa-type opioid receptor (OPRK1, Homo sapiens, UniProt P41145) | cell-free assay | 10 µM | 7%
COC(=O)[C@@H]1Cc2c([nH]c3ccccc23)[C@@H](c2cccnc2)N1 | PDE5A | enzyme activity, inhibitor, FP | 50 µM | 41%

SMILES | target | assay | setting | inhibition
c1coc(-c2nc3cc(CN4CCNCC4)ccc3o2)c1 | ADORA2A | ligand displacement, radioligand | 10 µM, cell membranes | 15%
N=C(N)N1CCC[C@H]1c1nc(-c2ccc(CCC3CCCC3)c(C(F)(F)F)c2)no1 | SPHK1 | enzyme activity, inhibitor, radiometric | 1 µM | 0%
O=C1CCCc2ccc(F)cc2N1 | PARP1 | enzyme activity, inhibitor | 10 µM | 0%
COc1cccc2nc(-c3ccc(C(=O)N4CCN(C(=O)C5CC5)CC4)cc3F)[nH]c(=O)c12 | PARP1 | enzyme activity, inhibitor, ELISA | 10 µM | 56%
N=C(N)N1CCC[C@H]1c1nc(-c2ccc(CCC3CC3)c(C(F)(F)F)c2)no1 | SPHK1 | enzyme activity, inhibitor, radiometric | 1 µM | 14%
Oc1cccc(Nc2nc(-c3ccc(F)cc3F)cs2)c1 | CNR1 | cell-free assay | 10 µM | 5.9%
O=C(O[C@@H]1Cc2c(O)cc(O)cc2O[C@@H]1c1cc(O)c(O)c(O)c1-c1c([C@H]2Oc3cc(O)cc(O)c3C[C@H]2O)cc(O)c(O)c1O)c1cc(O)c(O)c(O)c1 | EHMT1 | cell-free assay | 10 µM | -3%
CS(=O)(=O)Nc1cccc(-c2csc(NC(=O)CSc3nc4nccnc4c(=O)n3CCc3ccccc3)n2)c1 | SPHK1 | enzyme activity, inhibitor | 10 µM | 9%
CN1CCN(CCCOc2ccc(=O)n(-c3ccc(Cl)c(Cl)c3)n2)CC1 | CNR1 | ligand displacement | 1 µM | 27.4%
[H]/N=C(/N)N1CCC[C@H]1c1nc(-c2ccc(OCCC=CCCC)c(C(F)(F)F)c2)no1 | SPHK1 | enzyme activity, inhibitor, radiometric | 1 µM | 11%
COc1ccc([C@@H]2c3[nH]c4ccccc4c3C[C@H]3C(=O)N(C(C)(C)C)C(=O)N23)cc1OC | PDE5A | enzyme activity, inhibitor, FP | 50 µM | 79%
O=C(Oc1cc(O)cc2c1C[C@@H](OC(=O)c1cc(O)c(O)c(O)c1)[C@@H](c1cc(O)c(O)c(O)c1)O2)c1cc(O)c(O)c(O)c1 | EHMT1 | cell-free assay | 10 µM | -4%
CC(C)(C)N1C(=O)[C@H]2Cc3c([nH]c4ccccc34)[C@@H](c3cccnc3)N2C1=O | PDE5A | enzyme activity, inhibitor, FP | 50 µM | 90%
CCN(c1cc(C#CCN2CCOCC2)cc(C(=O)NCc2c(C)cc(C)[nH]c2=O)c1C)[C@H]1CC[C@H](N(C)CCOC)CC1 | EHMT1 | enzyme activity, inhibitor | 1 µM | 9%
COC(=O)[C@@H]1Cc2c([nH]c3ccccc23)[C@H](c2ccc(OC)c(OC)c2)N1 | PDE5A | enzyme activity, inhibitor, FP | 50 µM | 8%
CCCCC=CCOc1ccc(-c2noc([C@@H]3CCCN3C(=N)N)n2)cc1C(F)(F)F | SPHK1 | enzyme activity, inhibitor, radiometric | 1 µM | 18%
O=C1c2c(O)cccc2Cc2cccc(O)c21 | EHMT1 | cell-free assay | 10 µM | 10%
[H]/N=C(\N)N1CCC[C@H]1c1nc(-c2ccc(OCC=Cc3ccc(C(F)(F)F)cc3)c(C(F)(F)F)c2)no1 | SPHK1 | enzyme activity, inhibitor, radiometric | 1 µM | 20%
N#Cc1cc(Cn2c(N3CCCC3)nc3ccccc32)ccc1F | HRH4 | ligand displacement | 10 µM | -16%
CC(C)(C)c1ccc(CCc2ccc(-c3noc([C@@H]4CCCN4C(=N)N)n3)cc2C(F)(F)F)cc1 | SPHK1 | enzyme activity, inhibitor, radiometric | 1 µM | 17%
CC(C)CCn1c(SCC(=O)Nc2ccccc2C(F)(F)F)nc2nccnc2c1=O | SPHK1 | enzyme activity, inhibitor | 10 µM | < 20%
N=C(N)N1CCC[C@H]1c1nc(-c2ccc(CCC3CCCCC3)c(C(F)(F)F)c2)no1 | SPHK1 | enzyme activity, inhibitor, radiometric | 1 µM | 15%
CCCNc1nc2ccccc2n1Cc1ccc(Cl)cc1 | HRH4 | ligand displacement | 10 µM | -8.89%
